Results on eight compounds are retold here after publication PMC4195389 (Journal of the American Chemical Society, 2014).

For data set [1], the system named is HCT116N cells (MMR-proficient) and HCT116O cells (MMR-deficient). The data set is classed as cell-based.
The subject of data set [2] is HCT116N and HCT116O cells. Kind of data set: MTT cytotoxicity assay. The data set is classed as cell-based. The conditions noted are these: 72 h. The gist of the method: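 HCT116N and HCT116O cells are seeded at 50,000 cells/well in 96-well format and exposed to test compound for 72 h. MTT labelling follows for 4 h at 37 °C under 5% CO2, and formazan is dissolved in acidified SDS. The read-out is A570 minus A690 background. Percent viability is formazan of treated over untreated cells. Differential cytotoxicity is the difference in percent viability between the two lines.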
(Tetrazolium assays rely on reduction of a dye to a coloured formazan, in cell work by metabolically active cells.)

Data set [3] can be described thus: Metalloinsertor pH titrations. In kind it is physicochemical. The note with it: chrysi immine proton; ambient temperature, 0.1 M NaCl; racemic mixtures. In a few lines: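 Test compound at 25 μM in 0.1 M NaCl is titrated from about pH 4.5 to 10.5 and back with 6 mM NaOH or 10 mM HCl, with pH followed by electrode. A UV-vis spectrum is recorded after each addition. Absorbance at one strongly changing wavelength is plotted against pH, and pKa is taken from the inflection of the sigmoid. Values from three separate experiments are pooled and averaged.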

Data set [4] deals with DNA hairpin 5′-[…]-3′ with CC mismatch. Kind of data set: Covalent DNA binding assay. The note with it: 30 min at 37 °C; neutral phosphate buffer or 5 mM glutathione.
For data set [5], the system named is HCT116N cells (MMR-proficient). Kind of data set: Cell death mode flow cytometry assay. The data set is classed as cell-based. The note with it: 72 h. The gist of the method: (§1)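 HCT116 cells, grown in RPMI 1640 with 10% FBS, glutamine, non-essential amino acids, pyruvate, penicillin/streptomycin and 400 μg/mL G418 at 37 °C under 5% CO2, are exposed to test compound (0–0.5 μM) for 72 h. They are then trypsinized, washed in cold PBS, pelleted and resuspended in PBS at 10^6 cells/mL. Staining is 30 min with propidium iodide (1 μg/mL final) plus YO-PRO-1 (50 nM final). Flow-cytometry events are gated as live, apoptotic, necrotic or dead.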
(In general: A flow cytometer gives signals particle by particle.)

For data set [6], the system named is HCT116O cells (MMR-deficient). Kind of data set: Cell death mode flow cytometry assay. The note with it: 72 h. In kind it is cell-based. In a few lines: as §1
Data set [7] has as its system matched sites in the DNA duplex. Kind of data set: Binding competition gels with [Rh. The note with it: competition with 4 μM [Rh(bpy)2(phi)]3+; up to 1:15 DNA:complex; data not shown.
In data set [8] the test system is 36-mer DNA duplex containing a CC mismatch. In kind it is binding.

On to `N.N.[Cl][Pt][Cl]` [cisplatin, cis-diamminedichloroplatinum, reference compound], for which, in data set [1], the “concentration required for optimal biological activity” value was 6 μM.
As to “[Rh(HDPA)2(chrysi)]^3+ [reference compound]”, the “optimal concentration for differential cytotoxicity” value in data set [2] was 25000 nM. In data set [1], the “concentration required for optimal differential activity” value came out at 10 µM.
As a reminder, the pKa is the pH at which an ionisable group is half protonated. “[Rh(chrysi)(phen)(DPE)]Cl2 [[Rh(chrysi)(phen)(DPE)]^2+]”: the “optimal concentration for differential cytotoxicity” value in data set [2] came to 6000 nM. Besides, the pKa in data set [3] is reported as 8.7 ± 0.2. For the same compound, in data set [1], the “concentration required for optimal differential activity” value was 3 µM; the “differential inhibition (difference in %BrdU incorporation between HCT116N and HCT116O cells)” value amounted to 55 ± 2%.
Take “[Rh(chrysi)(phen)(PPE)]Cl2 [[Rh(chrysi)(phen)(PPE)]^2+]”: in data set [2], the “optimal concentration for differential cytotoxicity” value worked out at 720 nM. In data set [3], the pKa amounted to 8.9 ± 0.4. Besides, in data set [4], the “covalent DNA binding” value is recorded as “no covalent DNA binding”. Besides, in data set [1], the “concentration required for optimal differential activity” value was determined as 1 µM; the “differential inhibition (difference in %BrdU incorporation between HCT116N and HCT116O cells)” value is on record as 53 ± 7%.
For the compound “[Rh(chrysi)(phen)(PPO)]Cl2 [[Rh(chrysi)(phen)(PPO)]^2+]”, the “optimal concentration for differential cytotoxicity” value in data set [2] is on record as 320 nM. The same compound yielded a live cells in data set [5] (0.2 μM) of 57 ± 7%. The “cells in the apoptotic region” value in data set [5] (following metalloinsertor treatment) is 25 ± 7%. Moreover, the pKa in data set [3] was found to be 8.3 ± 0.3. In addition, in data set [1], the “concentration required for optimal differential activity” value is 0.3 µM; the “differential inhibition (difference in %BrdU incorporation between HCT116N and HCT116O cells)” value was 62 ± 2%. Also, in data set [6] (0.2 or 0.5 μM, HCT116O versus HCT116N), the “mode of cell death” value is on record as “induces necrosis preferentially in the MMR-deficient HCT116O cell line”. In data set [6] (HCT116O, 0.2 μM), this compound yielded a live cells of 28 ± 6% and a necrotic cells of 13 ± 2%. Besides, in data set [6] (HCT116O, following metalloinsertor treatment), the “cells in the apoptotic region” value is given as 17 ± 7%.
“[Rh(chrysi)(phen)(PyOctanol)]Cl2 [[Rh(chrysi)(phen)(PyOctanol)]^2+]”: the “optimal concentration for differential cytotoxicity” value in data set [2] was determined as 480 nM.
As for Δ-[Rh(chrysi)(phen)(DPE)]^2+, in data set [7], the “binding at matched sites” value is on record as “no binding at matched sites”. Moreover, the “lower binding affinity for mismatched DNA as compared to Δ-[Rh(bpy)2(chrysi)]3+” value in data set [8] is recorded as around 5 fold.
Take Λ-[Rh(chrysi)(phen)(DPE)]^2+: the “binding at matched sites” value in data set [7] was “no binding at matched sites”.
